Bioassay records deposited in PubChem BioAssay by several laboratories.
ABHD5 PLIN5 PPI – ABHD5-PLIN5 protein interaction inhibition; Q00G26+Q8WTS1; Split G. princeps luciferase complementation, luminescence, 4 h; inhibition, % at 4 µM; 360,000 tested, 0.78% active; AID 602281;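 active = inhibition above the mean inhibition across every tested compound plus 3 SD, cut at about 22% in these data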;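 note: 0% = DMSO only wells and the 100% control is not disclosed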
B2AR ag – human beta-2 adrenergic receptor agonism by FAP. Am2.2-beta2AR cells, FAP receptor internalization, flow cytometry. 340,000 tested, 0.43% active. AID 504454. response, % (no concentration beside the values);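 active = response above a set limit, near 3 SD of response in nonfluorescent compounds, cut at about 42% in these data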
TLR9-MyD88 block – TLR9-MyD88 interaction inhibition; 340,000 tested, 0.21% active; CHO BLA complementation TLR9-MyD88, CCF4 FRET ratio; inhibition, % at 4.98 µM;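 active = inhibition above the mean over all tested compounds plus 3 SD, cut at about 21% in these data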;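 note: 0% = DMSO only wells and 100% = clavulanate BLA inhibitor control wells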
NOD2 RIPK2 PPI – NOD2-RIPK2 protein interaction inhibition; CHO BLA complementation NOD2-RIPK2, CCF4 ratio; inhibition, % at 4.98 µM; 360,000 tested, 0.38% active; in the data active = inhibition above about 21%;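 note: 0% = vehicle only and 100% = reference blocker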
TLR4-MyD88 BLA – inhibitors of human TLR4-MyD88 binding; inhibition, % at 8.4 µM; HeLa CL3-4 TLR4/MyD88 BLA complementation, FRET ratio; 200,000 tested, 0.18% active; O00206+Q99836; in the data active = inhibition above about 25%;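 note: 0% = vehicle and 100% = reference inhibitor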
Target sequence (O00206 whole entry, looked up): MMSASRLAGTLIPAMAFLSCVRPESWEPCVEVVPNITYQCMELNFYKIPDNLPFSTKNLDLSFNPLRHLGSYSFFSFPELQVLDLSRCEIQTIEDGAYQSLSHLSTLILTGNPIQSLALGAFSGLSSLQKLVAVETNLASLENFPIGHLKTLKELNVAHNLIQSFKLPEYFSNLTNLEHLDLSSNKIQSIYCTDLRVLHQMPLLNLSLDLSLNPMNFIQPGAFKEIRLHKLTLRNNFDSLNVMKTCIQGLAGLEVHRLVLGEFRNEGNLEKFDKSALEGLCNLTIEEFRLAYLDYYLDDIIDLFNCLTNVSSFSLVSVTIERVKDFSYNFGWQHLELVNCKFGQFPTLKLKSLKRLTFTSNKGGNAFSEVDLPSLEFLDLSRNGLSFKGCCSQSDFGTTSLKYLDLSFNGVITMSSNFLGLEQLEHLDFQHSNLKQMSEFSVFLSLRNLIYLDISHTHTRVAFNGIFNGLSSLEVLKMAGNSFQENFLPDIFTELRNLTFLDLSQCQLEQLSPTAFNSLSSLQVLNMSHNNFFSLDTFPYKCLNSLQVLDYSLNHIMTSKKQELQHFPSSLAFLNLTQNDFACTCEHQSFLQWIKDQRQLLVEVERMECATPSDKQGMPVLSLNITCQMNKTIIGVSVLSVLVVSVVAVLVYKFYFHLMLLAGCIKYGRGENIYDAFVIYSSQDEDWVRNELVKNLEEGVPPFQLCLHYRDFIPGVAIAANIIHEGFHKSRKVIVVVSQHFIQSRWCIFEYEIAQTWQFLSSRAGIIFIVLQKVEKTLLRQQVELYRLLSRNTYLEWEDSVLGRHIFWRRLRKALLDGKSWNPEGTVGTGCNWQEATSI
Target sequence (Q99836 whole entry, looked up): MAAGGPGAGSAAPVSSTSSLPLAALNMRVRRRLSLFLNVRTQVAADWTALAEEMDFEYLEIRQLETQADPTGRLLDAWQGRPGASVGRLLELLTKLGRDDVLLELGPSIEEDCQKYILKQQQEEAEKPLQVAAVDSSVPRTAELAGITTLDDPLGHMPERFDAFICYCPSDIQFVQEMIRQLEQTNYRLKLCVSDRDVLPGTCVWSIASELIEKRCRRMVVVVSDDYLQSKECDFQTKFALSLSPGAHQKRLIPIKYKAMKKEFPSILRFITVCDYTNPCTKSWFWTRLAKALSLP
Dynein cargo inh – blocks dynein driven cargo transport along microtubules. z-score, hits read low. AID 1381. 3617.4 mouse cells, GR-EGFP nuclear translocation imaging; test concentration mostly 20 µM; stimulated with dexamethasone, 1 µM; hits give low values. 220,000 tested, 0.47% active;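 active = plate z-score of nuclear minus cytoplasmic receptor signal below a set negative limit, without overly bright fluorescence or cell loss, cut at about -3.5 in these data, passing the limit was not always enough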;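 note: z-score of nuclear minus cytoplasmic ring GR-EGFP intensity difference per well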
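medium = tetracycline-free induction medium containing charcoal-stripped FBS | also added = 1.0 µM final dexamethasone stimulus | schedule = 48 h induction, 1 h compound, 30 min dex at 37 °C | technique = fixed, Hoechst-stained cells imaged at 10x for EGFP | measure = GR-EGFP nuclear translocation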
TLR4 MyD88 cnf – TLR4-MyD88 interaction inhibition confirmed; shares compounds with TLR4-MyD88 BLA; HeLa CL3-4 BLA complementation, CCF4 FRET ratio; inhibition, % at 8.4 µM; 350 tested, 50% active; AID 941;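 active = mean inhibition across three repeat runs above about 25% carried over from the earlier screen, limit read from the data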;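 note: plate controls were DMSO only for no effect and clavulanic acid blocking BLA at full dose for full effect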
BLA inh HeLa – beta-lactamase inhibition flagged in TLR4-MyD88 counter-screen. inhibition, % at 8.4 µM. AID 1237. 350 tested, 63% active. HeLa BLA reporter, CCF4 FRET ratio. shares compounds with TLR4-MyD88 BLA;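 active = mean inhibition over three repeats above about 26% taken from the earlier screen, limit read from the data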;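 note: HeLa cells stably expressing beta-lactamase reporter as counterscreen for TLR4-MyD88 inhibitors; 0% = DMSO and 100% = clavulanic acid full inhibition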
Starred values were filed as active, the others as inactive. An excerpt weighted towards active compounds, which were near 1.6% of everything screened.

What do the screens show for `CCCC1Cc2nc(N3CCCCC3)c(C#N)cc2CO1` (configuration not stated)?
ABHD5 PLIN5 PPI: -4.0; B2AR ag: -8.4; TLR9-MyD88 block: 4.8; NOD2 RIPK2 PPI: -2.8; TLR4-MyD88 BLA: 25.8*; Dynein cargo inh: 1.66; TLR4 MyD88 cnf: -11.4; BLA inh HeLa: 6.2

How did O=C(CCCc1ccccc1)c1ccc2c(c1)OCCO2 do in these assays?
ABHD5 PLIN5 PPI: -4.9; B2AR ag: 1.7; TLR9-MyD88 block: -7.2; NOD2 RIPK2 PPI: 1.6; TLR4-MyD88 BLA: 25.5*; Dynein cargo inh: 0.849; TLR4 MyD88 cnf: -1.8; BLA inh HeLa: 0.7

What do the screens show for `OCCCc1nc2n(n1)C(c1ccccc1Cl)C=C(c1cccs1)N2` (configuration not stated)?
ABHD5 PLIN5 PPI: 8.8; B2AR ag: -3.0; TLR9-MyD88 block: 50.6*; NOD2 RIPK2 PPI: 71.8*; TLR4-MyD88 BLA: 32.2*; Dynein cargo inh: -0.538; TLR4 MyD88 cnf: 19.4; BLA inh HeLa: 51.6*

Results for Oc1ccc2ccccc2c1CN1CCOCC1 ?
ABHD5 PLIN5 PPI: 9.9; B2AR ag: -9.2; TLR9-MyD88 block: 2.6; NOD2 RIPK2 PPI: 2.0; Dynein cargo inh: -0.549

How did CSCCC(NC=O)C(=O)NC(C)C(=O)O (configuration not stated) do in these assays?
ABHD5 PLIN5 PPI: 3.5; B2AR ag: -3.8; TLR9-MyD88 block: 4.2; NOD2 RIPK2 PPI: 4.2

Results for Cc1cc(C)c(C(=O)CN2C(=O)C(=O)N(C3CCCC3)C2=O)cc1C ?
ABHD5 PLIN5 PPI: -5.7; B2AR ag: 4.0; TLR9-MyD88 block: 5.9; NOD2 RIPK2 PPI: 5.3

Results for CCCCCCn1c2c(c(=N)c3c1CCC3)CCC2 ?
ABHD5 PLIN5 PPI: 5.6; B2AR ag: -5.1; TLR9-MyD88 block: 1.3; NOD2 RIPK2 PPI: 0.6; TLR4-MyD88 BLA: 27.4*; Dynein cargo inh: -0.48; TLR4 MyD88 cnf: 6.9; BLA inh HeLa: 23.5

Results for Cc1cc(N(CC(=O)O)S(C)(=O)=O)ccc1Br ?
ABHD5 PLIN5 PPI: 4.3; B2AR ag: 7.8; TLR9-MyD88 block: -10.9; NOD2 RIPK2 PPI: -5.0; TLR4-MyD88 BLA: 4.3; Dynein cargo inh: 0.5

Results for C[C@H]1CN([C@@H](C)CO)C(=O)CCCn2cc(nn2)CO[C@@H]1CN(C)S(=O)(=O)c1cccc(F)c1 ?
ABHD5 PLIN5 PPI: 3.4; TLR9-MyD88 block: -2.8; NOD2 RIPK2 PPI: 1.9

How did Clc1ncnc2c1oc1ccccc12 do in these assays?
ABHD5 PLIN5 PPI: -1.3; B2AR ag: 0.0; TLR9-MyD88 block: -8.6; NOD2 RIPK2 PPI: -10.7; TLR4-MyD88 BLA: 33.1*; Dynein cargo inh: -0.94; TLR4 MyD88 cnf: 37.1*; BLA inh HeLa: 15.3

Results for CC(C)C[C@@H]1NC(=O)[C@H](Cc2ccccc2)N(C)C(=O)[C@H](C)NC(=O)c2ccccc2NC(=O)[C@H](Cc2ccc(O)cc2)N(C)C1=O ?
ABHD5 PLIN5 PPI: 2.0; B2AR ag: -0.9; TLR9-MyD88 block: -3.9; NOD2 RIPK2 PPI: -6.2; Dynein cargo inh: -0.678

How did COc1ccc(Cc2c(-c3ccco3)nc3ccc(Cl)cn23)c(C)c1 do in these assays?
ABHD5 PLIN5 PPI: 26.8*; NOD2 RIPK2 PPI: 1.8

How did COc1cccc(/C=N/N2CCN(c3ccncc3S(=O)(=O)N3CCCCC3)CC2)c1 do in these assays?
ABHD5 PLIN5 PPI: -8.2; B2AR ag: 74.6*; TLR9-MyD88 block: -14.7; NOD2 RIPK2 PPI: -6.9; TLR4-MyD88 BLA: -2.6; Dynein cargo inh: -0.985

What do the screens show for `C=CCNc1sc(C(=O)c2ccc(Br)s2)c(N)c1C#N`?
ABHD5 PLIN5 PPI: 6.8; B2AR ag: 1.9; TLR9-MyD88 block: -2.7; NOD2 RIPK2 PPI: -3.3; TLR4-MyD88 BLA: 36.6*; Dynein cargo inh: -0.364; TLR4 MyD88 cnf: 20.2; BLA inh HeLa: 55.4*

How did N#Cc1c(C#N)c(SSc2c(C#N)c(C#N)c(N)n2-c2ccccc2)n(-c2ccccc2)c1N do in these assays?
ABHD5 PLIN5 PPI: -5.6; B2AR ag: -4.5; TLR9-MyD88 block: 0.3; NOD2 RIPK2 PPI: -26.7

How did O=C1C(Nc2ccccc2)=C/C(=N/S(=O)(=O)c2cccs2)c2ccccc21 do in these assays?
ABHD5 PLIN5 PPI: 4.2; B2AR ag: 48.6*; TLR9-MyD88 block: -0.3; NOD2 RIPK2 PPI: -2.5; TLR4-MyD88 BLA: -37.4; Dynein cargo inh: -0.465

Results for Oc1ccc(C[C@H]2CNC(=S)N2CC2CCCN2C[C@H](Cc2ccccc2)N2C[C@H](Cc3ccc(O)cc3)N(CC3CCCCCC3)C2=S)cc1 (some centres not stated) ?
ABHD5 PLIN5 PPI: 4.1; B2AR ag: 20.2; TLR9-MyD88 block: 2.8; NOD2 RIPK2 PPI: -7.0

Results for Cc1noc(C)c1COC(=O)c1cnc(Cl)c(Cl)c1 ?
ABHD5 PLIN5 PPI: 2.6; B2AR ag: 9.5; TLR9-MyD88 block: -1.6; NOD2 RIPK2 PPI: -8.7; TLR4-MyD88 BLA: 25.8*; Dynein cargo inh: -0.0968; TLR4 MyD88 cnf: 19.2; BLA inh HeLa: 5.0

What do the screens show for `O=C1c2cccc3c([N+](=O)[O-])ccc(c23)C(=O)N1c1nccs1`?
ABHD5 PLIN5 PPI: 10.7; B2AR ag: 3.4; TLR9-MyD88 block: 79.1*; NOD2 RIPK2 PPI: 88.7*; TLR4-MyD88 BLA: 92.9*; Dynein cargo inh: 0.226; TLR4 MyD88 cnf: 91.9*; BLA inh HeLa: 113.9*

Results for COc1cc(OC)c2c(-c3ccccc3)cc(=O)oc2c1C(CCN1CCOCC1)c1ccc2c(c1)OCO2 (configuration not stated) ?
ABHD5 PLIN5 PPI: 13.5; B2AR ag: 9.6; TLR9-MyD88 block: -0.5; NOD2 RIPK2 PPI: -2.6

How did CCCOC(=O)c1ccc(S(N)(=O)=O)o1 do in these assays?
ABHD5 PLIN5 PPI: -1.3; B2AR ag: -3.2; TLR9-MyD88 block: 0.3; NOD2 RIPK2 PPI: -2.6; TLR4-MyD88 BLA: 26.8*; Dynein cargo inh: 1.28; TLR4 MyD88 cnf: -8.4; BLA inh HeLa: 0.9

How did O=[N+]([O-])c1ccc(N/N=C/c2cn(-c3ccccc3)nc2-c2ccccc2)cc1 do in these assays?
ABHD5 PLIN5 PPI: 5.8; B2AR ag: -45.6; TLR9-MyD88 block: 14.2; NOD2 RIPK2 PPI: 9.6; TLR4-MyD88 BLA: 37.7*; Dynein cargo inh: -2.67; TLR4 MyD88 cnf: 37.6*; BLA inh HeLa: 74.6*

How did COc1ccc(NC(=O)CSc2ccc3c4c(cccc24)C(=O)c2ccccc2-3)cc1 do in these assays?
ABHD5 PLIN5 PPI: 0.1; B2AR ag: -443.9; TLR9-MyD88 block: -13.8; NOD2 RIPK2 PPI: 7.1; TLR4-MyD88 BLA: 33.1*; Dynein cargo inh: -2.19; TLR4 MyD88 cnf: 23.8; BLA inh HeLa: 14.0

What do the screens show for `CCc1nc2ccc(C(=O)N(C)Cc3ccco3)cn2c1N(CC)Cc1cccc(Br)c1`?
ABHD5 PLIN5 PPI: 12.2; NOD2 RIPK2 PPI: 10.0

Results for CN(C)c1ccc(C2CC(c3ccccc3)=Nc3nc(-c4ccccc4)cn32)cc1 (configuration not stated) ?
TLR4-MyD88 BLA: 25.4*; Dynein cargo inh: 1.47; TLR4 MyD88 cnf: 3.5; BLA inh HeLa: 19.3
